Measurements from different studies.
Observed: enzyme activity
Mode: inhibitor
KIT: Mast/stem cell growth factor receptor Kit (KIT, Homo sapiens, UniProt P10721)
PIK3CD: Phosphatidylinositol 4,5-bisphosphate 3-kinase catalytic subunit delta isoform (PIK3CD, Homo sapiens, UniProt O00329)

SMILES	target	method	IC50
CN(C)CCNC(=O)c1ccc(-c2nc3ccc4[nH]ncc4c3c3c2CCCCC3)cc1	KIT		990 nM
C=CCN1C(=O)C(=Nc2cccc(C)c2)c2ccccc21	PIK3CD	ADP detection	81.2 nM
CNC(=O)[C@H](Cc1c[nH]c2ccccc12)NC(=O)[C@@H](CC(=O)NO)CC(C)C	Matrix metalloproteinase-14 (MMP14, Homo sapiens, UniProt P50281)		1.37 nM
Cc1n[nH]c2ccc3nc(-c4ccc(C(=O)NCCN(C)C)cc4F)c4c(c3c12)CCCC4	KIT		512 nM
COc1ccc(-c2cc(=O)c3cccc(Nc4ncc5cc(C(=O)N(C)C)n(C6CCCC6)c5n4)c3o2)cc1	PIK3CD	radiometric	> 10000 nM
CN(C)CCNC(=O)c1ccc(-c2nc3ccc4[nH]ncc4c3c3c2CCCC3)c(F)c1	KIT		887 nM
CN(C)C(=O)c1cc2cnc(Nc3ccc(-c4ccc5c(=O)cc(N6CCOCC6)oc5c4)cc3)nc2n1C1CCCC1	PIK3CD	radiometric	897 nM
Cc1cccc(N=C2C(=O)N(Cc3ccccc3)c3ccccc32)c1	PIK3CD	ADP detection	21.9 nM
Oc1ccc(-c2nc(-c3ccncc3)c(-c3ccc(F)cc3)[nH]2)cc1	Tau-tubulin kinase 1 (TTBK1, Homo sapiens, UniProt Q5TCY1)		25500 nM
Cc1ccc(CN2C(=O)C(=Nc3c(C(C)C)cccc3C(C)C)c3ccccc32)cc1	PIK3CD	ADP detection	233 nM
Cc1n[nH]c2ccc3nc(-c4ccc(C(=O)NCCN(C)C)cc4)c4c(c3c12)CCCCC4	KIT		328 nM
O=C1Nc2ccccc2/C1=N\c1ccc(Cl)cc1	PIK3CD	ADP detection	765 nM
COc1ccc(-c2cc(=O)c3ccc(Nc4ncc5cc(C(=O)N(C)C)n(C6CCCC6)c5n4)cc3o2)cc1	PIK3CD	radiometric	9790 nM
CCc1nc(C(N)=O)c(Nc2ccc(N3CCC(N4CCN(C)CC4)CC3)c(OC)c2)nc1NC1CCOCC1	KIT		150 nM
CN(C)C(=O)c1cc2cnc(Nc3cc(C(=O)O)cc(-c4ccc5c(=O)cc(N6CCOCC6)oc5c4)c3)nc2n1C1CCCC1	PIK3CD	radiometric	725 nM
O=C(NO)c1ccc(Cn2cnc3c(Nc4ccc(Cl)cc4)ncnc32)cc1	RAC-beta serine/threonine-protein kinase (AKT2, Homo sapiens, UniProt P31751)	radiometric	> 20000 nM
CN(C)C(=O)c1cc2cnc(Nc3ccc(-c4cccc5c(=O)cc(N6CCNCC6)oc45)cc3)nc2n1C1CCCC1	PIK3CD	radiometric	2300 nM
O=C1Nc2ccccc2C1=Nc1cccc(Cl)c1	PIK3CD	ADP detection	83.7 nM
CN1CCN(c2cc(=O)c3ccc(Nc4ncc5cc(C(=O)N(C)C)n(C6CCCC6)c5n4)cc3o2)CC1	PIK3CD	radiometric	> 10000 nM
O=C1C(=Nc2ccccc2I)c2ccccc2N1Cc1ccc(Br)cc1	PIK3CD	ADP detection	139 nM
